Results published in ChEMBL document CHEMBL1155459, “On-bead screening of a combinatorial fumaric acid derived peptide library yields antiplasmodial cysteine protease inhibitors with unusual peptide sequences” (J Med Chem, 2009).
Peptide text beside a SMILES is read from it.

Experiments:
[1] = Inhibition of Plasmodium falciparum falcipain-2 after 12 hrs by fluorescence spectroscopy-based on-bead assay; parameters: concentration or dose not given beside the values; conditions: concentration not given here
Procedure, shortened: (§1)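 Library members on resin (PEGA, theoretical loading 0.40 mmol/g; added as DMSO suspension, 0.64 mM final inhibitor) preincubated with enzyme 12 h, then Cbz-Phe-Arg-AMC 40 μM added; AMC release followed by fluorescence (ex 380/em 460 nm). Kinetics compared with inhibitor-free amino-PEGA resin.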

[2] = biological target: Rhodesain (Trypanosoma brucei rhodesiense) (UniProt Q95PM0); test: Inhibition of Trypanosoma brucei rhodesiense rhodesain after 12 hrs by fluorescence spectroscopy-based on-bead assay; parameters: concentration or dose not given beside the values; conditions: concentration not given here; procedure, shortened: as §1
Chain of Rhodesain (Trypanosoma brucei rhodesiense) (Q95PM0 1-450): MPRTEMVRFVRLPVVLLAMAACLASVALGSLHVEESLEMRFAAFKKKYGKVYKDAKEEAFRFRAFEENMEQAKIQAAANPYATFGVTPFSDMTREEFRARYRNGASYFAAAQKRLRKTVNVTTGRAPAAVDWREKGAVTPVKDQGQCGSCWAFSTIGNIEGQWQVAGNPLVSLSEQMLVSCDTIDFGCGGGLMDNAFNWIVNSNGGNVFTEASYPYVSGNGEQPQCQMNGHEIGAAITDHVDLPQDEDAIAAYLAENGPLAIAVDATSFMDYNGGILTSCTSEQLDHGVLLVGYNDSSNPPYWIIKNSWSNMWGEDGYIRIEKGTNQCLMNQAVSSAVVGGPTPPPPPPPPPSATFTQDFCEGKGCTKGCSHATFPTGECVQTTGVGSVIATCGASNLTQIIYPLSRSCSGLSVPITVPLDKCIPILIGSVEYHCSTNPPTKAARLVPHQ

Question: Which results are given for CC[C@H](C)[C@H](NC(=O)[C@H](CNC(C)=O)NC(=O)/C=C/C(=O)N[C@@H](C)C(=O)NCC(=O)N[C@@H](Cc1ccccc1)C(=O)O)C(=O)N[C@@H](C)C(=O)N[C@H](C(N)=O)C(C)C (HELM PEPTIDE1{[C[C@H](NC(=O)/C=C/C(=O)[*:2])C(=O)NCC(=O)N[C@@H](Cc1ccccc1)C(=O)O].[O=C([C@H](CN[*:3])N[*:1])[*:2]].I.A.V.[am]}|PEPTIDE2{[ac]}$PEPTIDE1,PEPTIDE2,2:R3-1:R2$$$V2.0)?
Answer: inhibition [1]: 28%; inhibition [2]: 26%

Question: What does the source list for CC[C@H](C)[C@H](NC(=O)[C@H](CNC(C)=O)NC(=O)/C=C/C(=O)N[C@@H](C)C(=O)NCC(=O)N[C@@H](Cc1ccccc1)C(=O)O)C(=O)N[C@@H](CC(C)C)C(=O)N[C@H](C(N)=O)C(C)C (HELM PEPTIDE1{[C[C@H](NC(=O)/C=C/C(=O)[*:2])C(=O)NCC(=O)N[C@@H](Cc1ccccc1)C(=O)O].[O=C([C@H](CN[*:3])N[*:1])[*:2]].I.L.V.[am]}|PEPTIDE2{[ac]}$PEPTIDE1,PEPTIDE2,2:R3-1:R2$$$V2.0)?
Answer: inhibition [1]: 32%; inhibition [2]: 61%

Question: Which inhibition [1] does the source give for CC[C@H](C)[C@H](NC(=O)[C@H](CNC(C)=O)NC(=O)/C=C/C(=O)N[C@@H](C)C(=O)NCC(=O)N[C@@H](Cc1ccccc1)C(=O)O)C(=O)N[C@H](C(=O)N[C@H](C(N)=O)C(C)C)C(C)C (HELM PEPTIDE1{[C[C@H](NC(=O)/C=C/C(=O)[*:2])C(=O)NCC(=O)N[C@@H](Cc1ccccc1)C(=O)O].[O=C([C@H](CN[*:3])N[*:1])[*:2]].I.V.V.[am]}|PEPTIDE2{[ac]}$PEPTIDE1,PEPTIDE2,2:R3-1:R2$$$V2.0) here?
Answer: 52%

Question: And the inhibition [2]?
Answer: 49%

Question: What does the source list for CC(=O)NC[C@H](NC(=O)/C=C/C(=O)N[C@@H](C)C(=O)NCC(=O)N[C@@H](Cc1ccccc1)C(=O)O)C(=O)N[C@@H](CC(C)C)C(=O)N[C@@H](C)C(=O)N[C@H](C(N)=O)C(C)C (HELM PEPTIDE1{[C[C@H](NC(=O)/C=C/C(=O)[*:2])C(=O)NCC(=O)N[C@@H](Cc1ccccc1)C(=O)O].[O=C([C@H](CN[*:3])N[*:1])[*:2]].L.A.V.[am]}|PEPTIDE2{[ac]}$PEPTIDE1,PEPTIDE2,2:R3-1:R2$$$V2.0)?
Answer: inhibition [1]: 28%; inhibition [2]: 19%

Question: With CC(=O)NC[C@H](NC(=O)/C=C/C(=O)N[C@@H](C)C(=O)NCC(=O)N[C@@H](Cc1ccccc1)C(=O)O)C(=O)N[C@@H](CC(C)C)C(=O)N[C@@H](CC(C)C)C(=O)N[C@H](C(N)=O)C(C)C (HELM PEPTIDE1{[C[C@H](NC(=O)/C=C/C(=O)[*:2])C(=O)NCC(=O)N[C@@H](Cc1ccccc1)C(=O)O].[O=C([C@H](CN[*:3])N[*:1])[*:2]].L.L.V.[am]}|PEPTIDE2{[ac]}$PEPTIDE1,PEPTIDE2,2:R3-1:R2$$$V2.0) as the molecule, how does the inhibition [1] read?
Answer: 41%

Question: What about the inhibition [2] of the same molecule?
Answer: 63%

Question: Which results are given for CC(=O)NC[C@H](NC(=O)/C=C/C(=O)N[C@@H](C)C(=O)NCC(=O)N[C@@H](Cc1ccccc1)C(=O)O)C(=O)N[C@@H](CC(C)C)C(=O)N[C@H](C(=O)N[C@H](C(N)=O)C(C)C)C(C)C (HELM PEPTIDE1{[C[C@H](NC(=O)/C=C/C(=O)[*:2])C(=O)NCC(=O)N[C@@H](Cc1ccccc1)C(=O)O].[O=C([C@H](CN[*:3])N[*:1])[*:2]].L.V.V.[am]}|PEPTIDE2{[ac]}$PEPTIDE1,PEPTIDE2,2:R3-1:R2$$$V2.0)?
Answer: inhibition [1]: 35%; inhibition [2]: 60%

Question: With CC(=O)NC[C@H](NC(=O)/C=C/C(=O)N[C@@H](C)C(=O)NCC(=O)N[C@@H](Cc1ccccc1)C(=O)O)C(=O)N[C@H](C(=O)N[C@@H](C)C(=O)N[C@H](C(N)=O)C(C)C)c1ccccc1 (HELM PEPTIDE1{[C[C@H](NC(=O)/C=C/C(=O)[*:2])C(=O)NCC(=O)N[C@@H](Cc1ccccc1)C(=O)O].[O=C([C@H](CN[*:3])N[*:1])[*:2]].[Phg].A.V.[am]}|PEPTIDE2{[ac]}$PEPTIDE1,PEPTIDE2,2:R3-1:R2$$$V2.0) as the molecule, how does the inhibition [1] read?
Answer: 35%

Question: And the inhibition [2]?
Answer: 34%

Question: Which results are given for CC(=O)NC[C@H](NC(=O)/C=C/C(=O)N[C@@H](C)C(=O)NCC(=O)N[C@@H](Cc1ccccc1)C(=O)O)C(=O)N[C@H](C(=O)N[C@@H](CC(C)C)C(=O)N[C@H](C(N)=O)C(C)C)c1ccccc1 (HELM PEPTIDE1{[C[C@H](NC(=O)/C=C/C(=O)[*:2])C(=O)NCC(=O)N[C@@H](Cc1ccccc1)C(=O)O].[O=C([C@H](CN[*:3])N[*:1])[*:2]].[Phg].L.V.[am]}|PEPTIDE2{[ac]}$PEPTIDE1,PEPTIDE2,2:R3-1:R2$$$V2.0)?
Answer: inhibition [1]: 52%; inhibition [2]: 56%

Question: For CC(=O)NC[C@H](NC(=O)/C=C/C(=O)N[C@@H](C)C(=O)NCC(=O)N[C@@H](Cc1ccccc1)C(=O)O)C(=O)N[C@H](C(=O)N[C@H](C(=O)N[C@H](C(N)=O)C(C)C)C(C)C)c1ccccc1 (HELM PEPTIDE1{[C[C@H](NC(=O)/C=C/C(=O)[*:2])C(=O)NCC(=O)N[C@@H](Cc1ccccc1)C(=O)O].[O=C([C@H](CN[*:3])N[*:1])[*:2]].[Phg].V.V.[am]}|PEPTIDE2{[ac]}$PEPTIDE1,PEPTIDE2,2:R3-1:R2$$$V2.0), which inhibition [1] is on record?
Answer: 20%

Question: And the inhibition [2]?
Answer: 36%

Question: With CC(C)[C@H](NC(=O)[C@H](C)NC(=O)[C@H](Cc1ccccc1)NC(=O)[C@H](C)NC(=O)/C=C/C(=O)NCC(=O)NCC(=O)N[C@@H](Cc1ccccc1)C(=O)O)C(N)=O (HELM PEPTIDE1{[O=C(/C=C/C(=O)[*:2])NCC(=O)NCC(=O)N[C@@H](Cc1ccccc1)C(=O)O].A.F.A.V.[am]}$$$$V2.0) as the molecule, how does the inhibition [1] read?
Answer: 44%

Question: And the inhibition [2]?
Answer: 45%

Question: What does the source list for CC(C)C[C@H](NC(=O)[C@H](Cc1ccccc1)NC(=O)[C@H](C)NC(=O)/C=C/C(=O)NCC(=O)NCC(=O)N[C@@H](Cc1ccccc1)C(=O)O)C(=O)N[C@H](C(N)=O)C(C)C (HELM PEPTIDE1{[O=C(/C=C/C(=O)[*:2])NCC(=O)NCC(=O)N[C@@H](Cc1ccccc1)C(=O)O].A.F.L.V.[am]}$$$$V2.0)?
Answer: inhibition [1]: 68%; inhibition [2]: 67%

Question: Which inhibition [1] does the source give for CC(C)[C@H](NC(=O)[C@@H](NC(=O)[C@H](Cc1ccccc1)NC(=O)[C@H](C)NC(=O)/C=C/C(=O)NCC(=O)NCC(=O)N[C@@H](Cc1ccccc1)C(=O)O)C(C)C)C(N)=O (HELM PEPTIDE1{[O=C(/C=C/C(=O)[*:2])NCC(=O)NCC(=O)N[C@@H](Cc1ccccc1)C(=O)O].A.F.V.V.[am]}$$$$V2.0) here?
Answer: 27%

Question: And the inhibition [2]?
Answer: 48%

Question: Which inhibition [1] does the source give for CC[C@H](C)[C@H](NC(=O)[C@H](C)NC(=O)/C=C/C(=O)NCC(=O)NCC(=O)N[C@@H](Cc1ccccc1)C(=O)O)C(=O)N[C@@H](C)C(=O)N[C@H](C(N)=O)C(C)C (HELM PEPTIDE1{[O=C(/C=C/C(=O)[*:2])NCC(=O)NCC(=O)N[C@@H](Cc1ccccc1)C(=O)O].A.I.A.V.[am]}$$$$V2.0) here?
Answer: 54%

Question: And the inhibition [2]?
Answer: 31%

Question: What does the source list for CC[C@H](C)[C@H](NC(=O)[C@H](C)NC(=O)/C=C/C(=O)NCC(=O)NCC(=O)N[C@@H](Cc1ccccc1)C(=O)O)C(=O)N[C@@H](CC(C)C)C(=O)N[C@H](C(N)=O)C(C)C (HELM PEPTIDE1{[O=C(/C=C/C(=O)[*:2])NCC(=O)NCC(=O)N[C@@H](Cc1ccccc1)C(=O)O].A.I.L.V.[am]}$$$$V2.0)?
Answer: inhibition [1]: 61%; inhibition [2]: 58%

Question: Which inhibition [1] does the source give for CC[C@H](C)[C@H](NC(=O)[C@H](C)NC(=O)/C=C/C(=O)NCC(=O)NCC(=O)N[C@@H](Cc1ccccc1)C(=O)O)C(=O)N[C@H](C(=O)N[C@H](C(N)=O)C(C)C)C(C)C (HELM PEPTIDE1{[O=C(/C=C/C(=O)[*:2])NCC(=O)NCC(=O)N[C@@H](Cc1ccccc1)C(=O)O].A.I.V.V.[am]}$$$$V2.0) here?
Answer: 32%

Question: What about the inhibition [2] of the same molecule?
Answer: 33%

Question: For CC(C)C[C@H](NC(=O)[C@H](C)NC(=O)/C=C/C(=O)NCC(=O)NCC(=O)N[C@@H](Cc1ccccc1)C(=O)O)C(=O)N[C@@H](C)C(=O)N[C@H](C(N)=O)C(C)C (HELM PEPTIDE1{[O=C(/C=C/C(=O)[*:2])NCC(=O)NCC(=O)N[C@@H](Cc1ccccc1)C(=O)O].A.L.A.V.[am]}$$$$V2.0), which inhibition [1] is on record?
Answer: 57%

Question: What about the inhibition [2] of the same molecule?
Answer: 40%

Question: For CC(C)C[C@H](NC(=O)[C@H](C)NC(=O)/C=C/C(=O)NCC(=O)NCC(=O)N[C@@H](Cc1ccccc1)C(=O)O)C(=O)N[C@H](C(=O)N[C@H](C(N)=O)C(C)C)C(C)C (HELM PEPTIDE1{[O=C(/C=C/C(=O)[*:2])NCC(=O)NCC(=O)N[C@@H](Cc1ccccc1)C(=O)O].A.L.V.V.[am]}$$$$V2.0), which inhibition [1] is on record?
Answer: 29%

Question: What about the inhibition [2] of the same molecule?
Answer: 55%

Question: Which results are given for CC(C)[C@H](NC(=O)[C@H](C)NC(=O)[C@@H](NC(=O)[C@H](C)NC(=O)/C=C/C(=O)NCC(=O)NCC(=O)N[C@@H](Cc1ccccc1)C(=O)O)C1CCCCC1)C(N)=O (HELM PEPTIDE1{[O=C(/C=C/C(=O)[*:2])NCC(=O)NCC(=O)N[C@@H](Cc1ccccc1)C(=O)O].A.[O=C([C@@H](N[*:1])C1CCCCC1)[*:2]].A.V.[am]}$$$$V2.0)?
Answer: inhibition [1]: 31%; inhibition [2]: 26%

Question: For CC(C)C[C@H](NC(=O)[C@@H](NC(=O)[C@H](C)NC(=O)/C=C/C(=O)NCC(=O)NCC(=O)N[C@@H](Cc1ccccc1)C(=O)O)C1CCCCC1)C(=O)N[C@H](C(N)=O)C(C)C (HELM PEPTIDE1{[O=C(/C=C/C(=O)[*:2])NCC(=O)NCC(=O)N[C@@H](Cc1ccccc1)C(=O)O].A.[O=C([C@@H](N[*:1])C1CCCCC1)[*:2]].L.V.[am]}$$$$V2.0), which inhibition [1] is on record?
Answer: 43%

Question: What about the inhibition [2] of the same molecule?
Answer: 60%

Question: What does the source list for CC(C)[C@H](NC(=O)[C@@H](NC(=O)[C@@H](NC(=O)[C@H](C)NC(=O)/C=C/C(=O)NCC(=O)NCC(=O)N[C@@H](Cc1ccccc1)C(=O)O)C1CCCCC1)C(C)C)C(N)=O (HELM PEPTIDE1{[O=C(/C=C/C(=O)[*:2])NCC(=O)NCC(=O)N[C@@H](Cc1ccccc1)C(=O)O].A.[O=C([C@@H](N[*:1])C1CCCCC1)[*:2]].V.V.[am]}$$$$V2.0)?
Answer: inhibition [1]: 54%; inhibition [2]: 40%

Question: For CC(C)[C@H](NC(=O)[C@H](C)NC(=O)[C@@H](NC(=O)[C@H](C)NC(=O)/C=C/C(=O)NCC(=O)NCC(=O)N[C@@H](Cc1ccccc1)C(=O)O)c1ccccc1)C(N)=O (HELM PEPTIDE1{[O=C(/C=C/C(=O)[*:2])NCC(=O)NCC(=O)N[C@@H](Cc1ccccc1)C(=O)O].A.[Phg].A.V.[am]}$$$$V2.0), which inhibition [1] is on record?
Answer: 41%

Question: And the inhibition [2]?
Answer: 16%
